Measurements from different studies.
Compare with care: the assays were run in different laboratories.
JAK2: Tyrosine-protein kinase JAK2 (JAK2, Homo sapiens, UniProt O60674)
NMUR1: Neuromedin-U receptor 1 (NMUR1, Homo sapiens, UniProt Q9HB89)
LCK: Tyrosine-protein kinase Lck (LCK, Homo sapiens, UniProt P06239)

| Compound | target | assay | conditions | measurement | value |
| --- | --- | --- | --- | --- | --- |
| CC(=O)Nc1cc(Oc2ccc3c(c2)CCN3C(=O)Nc2ccc(CN3CCN(C)CC3)c(C(F)(F)F)c2)ncn1 | JAK2 | enzyme activity, inhibitor, ELISA |  | Ki | 22000 nM |
| C[C@@]12CCC(=O)N1c1cc(Nc3ncc(Cl)c(-c4cccc(-c5ccccc5)c4)n3)cnc1OC2 | Phosphatidylinositol 5-phosphate 4-kinase type-2 gamma (PIP4K2C, Homo sapiens, UniProt Q8TBX8) | binding |  | Kd | 0.45 nM |
| COc1ccc2c(Oc3ccc4c(C(=O)Nc5ccccc5N)cccc4c3)ccnc2c1 | JAK2 | enzyme activity, inhibitor |  | IC50 | > 500 nM |
| ON=Cc1ccc(-c2ccc(O)c(F)c2)c(Cl)c1O | Estrogen receptor beta (ESR2, Homo sapiens, UniProt Q92731) | reporter gene, agonist, luciferase |  | EC50 | 72 nM |
| CC(C)C[C@H](NC(=O)[C@H](Cc1ccccc1)NC(=O)[C@H](Cc1ccc(O)cc1)NC(=O)CNC(=O)[C@H](CCCNC(=N)N)NC(=O)[C@H](CO)NC(=O)[C@H](CCC(N)=O)NC(=O)[C@H](CO)NC(=O)[C@H](C)NC(=O)[C@H](Cc1ccccc1)NC(=O)[C@@H]1CCCN1C(=O)[C@H](CO)NC(=O)[C@H](CCC(N)=O)NC(=O)[C@H](Cc1ccccc1)NC(=O)[C@H](CCC(=O)O)NC(=O)[C@H](CCC(=O)O)NC(=O)[C@H](CC(=O)O)NC(=O)[C@@H](NC(=O)[C@H](CCCNC(=N)N)NC(=O)[C@@H](N)Cc1ccccc1)C(C)C)C(=O)N[C@@H](Cc1ccccc1)C(=O)N[C@@H](CCCNC(=N)N)C(=O)N1CCC[C@H]1C(=O)N[C@@H](CCCNC(=N)N)C(=O)N[C@@H](CC(N)=O)C(N)=O | NMUR1 | inositol phosphate, agonist, TR-FRET |  | EC50 | 0.12 nM |
| O=C(/C=C/c1ccc(O)c2c1[C@H](C(=O)O[C@H](Cc1ccc(O)c(O)c1)C(=O)O)[C@@H](c1ccc(O)c(O)c1)O2)O[C@H](Cc1ccc(O)c(O)c1)C(=O)O | Platelet glycoprotein 4 (CD36, Homo sapiens, UniProt P16671) | binding, SPR |  | Kd | 3740 nM |
| CN1CC(Oc2cnc(C#N)cc2-c2ccn3nc(NC(=O)C4CC4)cc3c2)C1 | LCK | enzyme activity, inhibitor |  | Ki | 220 nM |
| CC1(C)[C@@H](O)CC[C@]2(C)[C@H]3C(=O)C=C4[C@@H]5C[C@@](C)(C(=O)O)CC[C@]5(C)CC[C@@]4(C)[C@]3(C)CC[C@@H]12 | Peroxiredoxin-2 (PRDX2, Homo sapiens, UniProt P32119) | binding, SPR |  | Kd | 30000 nM |
| CC(C)C[C@H](NC(=O)[C@H](Cc1ccccc1)NC(=O)[C@@H](N)Cc1ccc(O)cc1)C(=O)N[C@@H](Cc1ccccc1)C(=O)N[C@@H](CCCNC(=N)N)C(=O)N1CCC[C@H]1C(=O)N[C@@H](CCCNC(=N)N)C(=O)N[C@@H](CC(N)=O)C(N)=O | NMUR1 | β-arrestin recruitment, agonist |  | EC50 | 1.7 nM |
| Cc1cnc(-c2ccc(-c3ccc(NC(=O)Nc4c(F)cc(F)cc4F)cc3F)c3c2C(=O)NC3)[nH]1 | LCK | binding, competition with immobilised ligand |  | Kd | 11 nM |
| Cc1cc2nc3c(=O)[nH]c(=O)nc-3n(C[C@H](O)[C@H](O)[C@H](O)COP(=O)(O)OP(=O)(O)OC[C@H]3O[C@@H](n4cnc5c(N)ncnc54)[C@H](O)[C@@H]3O)c2cc1C | RNA-binding protein Musashi homolog 2 (MSI2, Homo sapiens, UniProt Q96DH6) | binding | lysate | Kd | 59 nM |
| C[S+](CC[C@H](N)C(=O)O)C[C@H]1O[C@@H](n2cnc3c(N)ncnc32)[C@H](O)[C@@H]1O (stereo partly drawn) | tRNA (guanine-N(1)-)-methyltransferase (trmD, Escherichia coli, UniProt P0A873) | binding, fluorescence |  | Kd | 1400 nM |
